From ChEMBL document CHEMBL1127562, “N-substituted spirosuccinimide, spiropyridazine, spiroazetidine, and acetic acid aldose reductase inhibitors derived from isoquinoline-1,3-diones. 2” (J Med Chem, 1994)
One block for each molecule: values may come before it. Activity calls are given as the source filed them. No cut-off for these calls is given here.

Tests used:
Rattus norvegicus [1] = assay: Tested for in vivo inhibition of galactitol accumulation in the lens of galactose-fed rats at the dose of 46.1 (mg/kg/day); NS=Not significant; assay type: functional, organism-based; details: Lens of camera-type eye
Rattus norvegicus [2] = assay: Tested for in vivo inhibition of galactitol accumulation in the sciatic nerve of galactose-fed rats at the dose of 46.1 (mg/kg/day); NS=Not significant; assay type: functional, organism-based
How it was run: (§1)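 Rats were given a 20% galactose diet for 4 days, with the test compound administered in the diet. Sciatic nerve galactitol accumulation was measured, and activity is given as % inhibition at the stated daily dose (mg/kg/day). Values are mean ± SEM, n = 6 animals; p < 0.01 unless indicated. NS means no significant inhibition of polyol accumulation.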

[3] = biological target: Aldo-keto reductase family 1 member B1 (Bos taurus) (UniProt P16116); assay: Inhibition of aldose reductase activity in partially purified bovine lens preparation at 4*10 e-8 M
Rattus norvegicus [4] = assay: Tested for in vivo inhibition of galactitol accumulation in the sciatic nerve of galactose-fed rats at the dose of 47 (mg/kg/day); NS=Not significant; assay type: functional, organism-based; how it was run: as §1
[5] = biological target: Aldo-keto reductase family 1 member B1 (Bos taurus) (UniProt P16116); assay: Compound was tested in vitro for inhibition of aldose reductase activity in partially purified bovine lens preparation at 10e-5 M; Not significant; NS=Not significant
How it was run: (§2)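 Partially purified bovine lens aldose reductase. Reduction of DL-glyceraldehyde substrate followed spectrophotometrically. Activity expressed as average inhibition at the tested concentrations, 1×10^-5, 1×10^-6, 1×10^-7 and 4×10^-6 M as printed; IC50 in M where given.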

Rattus norvegicus [6] = assay: Tested for in vivo inhibition of galactitol accumulation in the lens of galactose-fed rats at the dose of 48 (mg/kg/day); NS=Not significant; assay type: functional, organism-based; details: Lens of camera-type eye
Rattus norvegicus [7] = assay: Tested for in vivo inhibition of galactitol accumulation in the sciatic nerve of galactose-fed rats at the dose of 48 (mg/kg/day); assay type: functional
How it was run: (§3)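 Rats fed a 20% galactose diet for 4 days, with test compound given in the diet at the stated daily dose (mg/kg/day). Read-out is inhibition of galactitol (polyol) accumulation in sciatic nerve. Values are % inhibition, mean ± SEM of six animals; p < 0.01 unless marked (some p < 0.05). NS = no significant inhibition of polyol accumulation. Tolrestat was the reference standard.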

[8] = biological target: Aldo-keto reductase family 1 member B1 (Bos taurus) (UniProt P16116); assay: Inhibition of aldose reductase activity in partially purified bovine lens preparation at 10e-5 M; how it was run: as §2
Rattus norvegicus [9] = assay: Tested for in vivo inhibition of galactitol accumulation in the sciatic nerve of galactose-fed rats at the dose of 24 (mg/kg/day); NS=Not significant; assay type: functional, organism-based; how it was run: as §1
Rattus norvegicus [10] = assay: Tested for in vivo inhibition of galactitol accumulation in the lens of galactose-fed rats at the dose of 24 (mg/kg/day); NS=Not significant; assay type: functional, organism-based; details: Lens of camera-type eye
Rattus norvegicus [11] = assay: Tested for in vivo inhibition of galactitol accumulation in the sciatic nerve of galactose-fed rats at the dose of 54.8 (mg/kg/day); assay type: functional; how it was run: as §3
Rattus norvegicus [12] = assay: Tested for in vivo inhibition of galactitol accumulation in the lens of galactose-fed rats at the dose of 54.8 (mg/kg/day); NS=Not significant; assay type: functional, organism-based; details: Lens of camera-type eye
Rattus norvegicus [13] = assay: Tested for in vivo inhibition of galactitol accumulation in the lens of galactose-fed rats at the dose of 24.5 (mg/kg/day); NS=Not significant; assay type: functional, organism-based; details: Lens of camera-type eye
Rattus norvegicus [14] = assay: Tested for in vivo inhibition of galactitol accumulation in the sciatic nerve of galactose-fed rats at the dose of 24.5 (mg/kg/day); assay type: functional; how it was run: as §1
Rattus norvegicus [15] = assay: Tested for in vivo inhibition of galactitol accumulation in the sciatic nerve of galactose-fed rats at the dose of 91.6 (mg/kg/day); NS=Not significant; assay type: functional, organism-based; how it was run: as §3
Rattus norvegicus [16] = assay: Tested for in vivo inhibition of galactitol accumulation in the lens of galactose-fed rats at the dose of 91.6 (mg/kg/day); NS=Not significant; assay type: functional, organism-based; details: Lens of camera-type eye
How it was run: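 Galactosemic rats were fed 20% galactose for 4 days, with the compound mixed into the diet. […] galactitol accumulation was measured, and activity is given as % inhibition at the stated daily dose (mg/kg/day). Values are mean ± SEM of six animals; p < 0.01 unless indicated. NS means no significant inhibition of polyol accumulation.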

Rattus norvegicus [17] = assay: Tested for in vivo inhibition of galactitol accumulation in the sciatic nerve of galactose-fed rats at the dose of 1.1 (mg/kg/day); NS=Not significant
Rattus norvegicus [18] = assay: Tested for in vivo inhibition of galactitol accumulation in the sciatic nerve of galactose-fed rats at the dose of 26.2 (mg/kg/day); NS=Not significant; assay type: functional, organism-based; how it was run: as §1
Rattus norvegicus [19] = assay: Tested for in vivo inhibition of galactitol accumulation in the sciatic nerve of galactose-fed rats at the dose of 102.8 (mg/kg/day); NS=Not significant; assay type: functional, organism-based; how it was run: as §1
Rattus norvegicus [20] = assay: Tested for in vivo inhibition of galactitol accumulation in the lens of galactose-fed rats at the dose of 102.8 (mg/kg/day); NS=Not significant; assay type: functional, organism-based; details: Lens of camera-type eye
Rattus norvegicus [21] = assay: Tested for in vivo inhibition of galactitol accumulation in the sciatic nerve of galactose-fed rats at the dose of 22 (mg/kg/day); NS=Not significant; assay type: functional, organism-based; how it was run: as §1
Rattus norvegicus [22] = assay: Tested for in vivo inhibition of galactitol accumulation in the lens of galactose-fed rats at the dose of 22 (mg/kg/day); NS=Not significant; assay type: functional, organism-based; details: Lens of camera-type eye
Rattus norvegicus [23] = assay: Tested for in vivo inhibition of galactitol accumulation in the lens of galactose-fed rats at the dose of 25.0 (mg/kg/day); NS=Not significant; assay type: functional, organism-based; details: Lens of camera-type eye
Rattus norvegicus [24] = assay: Tested for in vivo inhibition of galactitol accumulation in the sciatic nerve of galactose-fed rats. at the dose of 25.0 (mg/kg/day); NS=Not significant; assay type: functional, organism-based; how it was run: as §3

inhibition [3]: 61%
SMILES: COc1ccc2c(c1)C(=O)N(Cc1ccc(Br)cc1F)C(=O)C2CC(=O)O (configuration not stated)
inhibition (Rattus norvegicus [1]): inactive
inhibition (Rattus norvegicus [2]): inactive

inhibition [5]: inactive
SMILES: CN1C(=O)CC2(C(=O)N(Cc3ccc(Br)cc3F)C(=O)c3ccc(F)cc32)C(=O)N1C (configuration not stated)
inhibition (Rattus norvegicus [4]): inactive

inhibition [8]: 84%
SMILES: COC(=O)NC(=O)CC1C(=O)N(Cc2ccc(Br)cc2F)C(=O)c2ccccc21 (configuration not stated)
inhibition (Rattus norvegicus [6]): inactive
Inhibition (Rattus norvegicus [7]): 96%

inhibition [3]: 62%
SMILES: O=C(O)CC1C(=O)N(Cc2nc3cc(C(F)(F)F)ccc3s2)C(=O)c2ccc(F)cc21 (configuration not stated)
inhibition (Rattus norvegicus [9]): inactive
inhibition (Rattus norvegicus [10]): inactive

inhibition [8]: inactive
SMILES: COC(=O)N(C(=O)OC)N1C(=O)CC2(C(=O)N(Cc3ccc(Br)cc3F)C(=O)c3ccccc32)C1=O (configuration not stated)
Inhibition (Rattus norvegicus [11]): 50%
inhibition (Rattus norvegicus [12]): inactive

inhibition [8]: inactive
SMILES: CCOC(=O)NC(=O)CC1C(=O)N(C)C(=O)c2ccc(Cl)cc21 (configuration not stated)
inhibition (Rattus norvegicus [13]): inactive
Inhibition (Rattus norvegicus [14]): 21%

inhibition [8]: inactive
SMILES: CCCN1C(=O)c2ccccc2C(CC(=O)NC(=O)OC)C1=O (configuration not stated)
inhibition (Rattus norvegicus [15]): inactive
inhibition (Rattus norvegicus [16]): inactive

inhibition [8]: inactive
SMILES: CCN1C(=O)CC2(C(=O)N(C)C(=O)c3ccc(Cl)cc32)C1=O (configuration not stated)
inhibition (Rattus norvegicus [17]): inactive

inhibition [8]: 60%
SMILES: O=C(O)CN1C(=O)CC2(C1=O)C(=O)N(Cc1ccc(Br)cc1F)C(=O)c1ccc(F)cc12 (configuration not stated)
inhibition (Rattus norvegicus [18]): inactive

inhibition [3]: 50%
SMILES: O=C(O)CC1C(=O)N(Cc2ccc(Br)cc2F)C(=O)c2ccccc21 (configuration not stated)
inhibition (Rattus norvegicus [19]): inactive
inhibition (Rattus norvegicus [20]): inactive

SMILES: COc1c(CC(=O)O)c2ccccc2c(=O)n1Cc1ccc(Br)cc1F
inhibition (Rattus norvegicus [21]): inactive
inhibition (Rattus norvegicus [22]): inactive

inhibition [3]: 57%
SMILES: O=C(O)CC1C(=O)N(Cc2ccc(Br)cc2F)C(=O)c2ccc(Cl)cc21 (configuration not stated)
inhibition (Rattus norvegicus [23]): inactive
inhibition (Rattus norvegicus [24]): inactive
